# Screens from PubChem BioAssay.
# RGS4 block: inhibitors of human RGS4. P49798. HEK293 M3R/RGS4 inducible, Fluo-4 calcium flux; hits give high values; triggered by carbachol at its EC20. B-score at 10 µM. 310,000 tested, 0.45% active;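 active = B-score, a plate-corrected calcium signal, over three deviations above library mean, with baseline fluorescence within five deviations of library mean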;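 also: RGS4 expression induced by doxycycline in cells with stable M3 receptor; B-score is computed from the integrated fluorescence ratio over baseline after carbachol; higher B-score means a larger calcium signal and so more RGS4 inhibition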
# Target sequence (P49798 whole entry, looked up): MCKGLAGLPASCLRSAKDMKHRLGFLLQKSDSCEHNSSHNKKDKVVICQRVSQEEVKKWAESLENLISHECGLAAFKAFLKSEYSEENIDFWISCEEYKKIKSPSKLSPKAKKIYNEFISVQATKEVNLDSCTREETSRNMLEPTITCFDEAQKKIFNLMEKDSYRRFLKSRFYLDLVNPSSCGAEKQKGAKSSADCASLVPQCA
# MrgX1 allo act: allosterically activates human MrgX1 receptor signaling | 310,000 tested, 0.63% active | Q96LB2 | B-score at 10 µM | MrgX1-HEK293, Fluo-4 calcium flux, FDSS; hits give high values;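 active = plate-corrected calcium response at least 3 library SD above typical, normal starting fluorescence, not activating the receptor alone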;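 also: compound read alongside a low EC10 to EC30 dose of BAM8-22 agonist; peak minus trough fluorescence over baseline measured at the second addition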
# Target sequence (Q96LB2 whole entry, looked up): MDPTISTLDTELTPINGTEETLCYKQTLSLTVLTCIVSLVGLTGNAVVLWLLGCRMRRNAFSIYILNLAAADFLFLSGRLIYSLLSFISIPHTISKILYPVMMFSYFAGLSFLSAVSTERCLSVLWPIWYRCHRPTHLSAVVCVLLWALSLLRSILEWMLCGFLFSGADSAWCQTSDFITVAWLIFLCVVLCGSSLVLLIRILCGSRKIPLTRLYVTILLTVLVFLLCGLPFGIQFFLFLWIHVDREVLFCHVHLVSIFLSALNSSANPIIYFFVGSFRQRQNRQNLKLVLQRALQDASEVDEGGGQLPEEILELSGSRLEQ
# MrgX1 antag: blocks BAM8-22 activation of human MrgX1 receptor; B-score at 10 µM; MRGX1-HEK293 calcium flux, Fluo-4, BAM8-22 antagonism; hits give low values; AID 588676; Q96LB2; 310,000 tested, 1.3% active;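 active = calcium-response B-score plate-corrected more than 3 library SD below zero, starting fluorescence within 5 deviations, no agonist response on first addition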;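 also: peak minus trough fluorescence over baseline after final BAM8-22 challenge near maximal dose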
# MrgX1 ag: human MrgX1 receptor agonism, primary screen. MrgX1-HEK293 cells, Fluo-4 calcium fluorescence, agonist mode; hits give high values. B-score at 10 µM. 310,000 tested, 0.44% active. AID 588627;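 active = calcium response B-score plate-corrected fluorescence ratio at least 3 library SD, with starting fluorescence B-score inside 5 SD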
#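 Material – MrgX1-expressing HEK293 cells · Input – 15,000 cells seeded per well · Dosing – compound as first of three additions · Times – overnight seeding, then 1 h dark dye loading · Measured by – kinetic Fluo-4 NW fluorescence of intracellular calcium · Read-out – B-scored fluorescence response ratio · Benchmarks – positive and negative control wells on each plate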
# RGS4 pot: RGS4 potentiation or activation. HEK293 M3R/inducible RGS4, carbachol calcium flux Fluo4; hits give low values. B-score at 10 µM. 310,000 tested, 0.92% active. AID 463111;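 active = B-score of the integrated calcium signal more than 4 SD below the library mean, with starting fluorescence not abnormally high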;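 also: negative B-score means reduced calcium response which marks RGS4 activation or potentiation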
#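 test system = M3R-expressing HEK293 line, RGS4 induced by doxycycline | probe or stimulus = carbachol at ECmax as muscarinic agonist stimulus | timing = dye loading 30 min 37 °C, buffer rest 30 min RT | signal = calcium dye Fluo4 fluorescence | evaluation = B score from integrated fluorescence ratio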
# Numbers without * were called inactive; i = inactive; . = no result given. Compounds with a hit are over-represented: about 3.5% of the library has one in this group of screens.
SMILES,RGS4 block,MrgX1 allo act,MrgX1 antag,MrgX1 ag,RGS4 pot
CCNc1nc(C)c(CN(C(C)=O)c2ccccc2)nc1C#N,i,i,i,i,i
Cc1ccc(C)c(NC(=S)NC(NC(=O)Cc2cccc3ccccc23)C(Cl)(Cl)Cl)c1 (stereo unspecified),i,i,-9.09*,i,i
c1ccc(COc2ccc(OCCCCN3CCCCC3)cc2)cc1,i,i,i,i,-10.3*
O=C1OCC2=C1C(c1ccccc1)CC(=O)N2c1ccc(F)cc1 (stereo unspecified),i,i,i,i,i
COC(=O)C[C@H]1c2ccccc2S(=O)(=O)N1Cc1ccc(OC)cc1,i,i,i,i,i
CCC(C)(C)NC(=O)C(c1ccc(OC)cc1)N(Cc1cccs1)C(=O)CCC(=O)Nc1cc(C)on1 (stereo unspecified),.,i,i,i,.
CC(Oc1ccc(Cl)cc1)C(=O)NNC(=S)NC(=O)c1ccco1 (stereo unspecified),i,i,i,90.2*,i
Cc1cccc(OCC(=O)O/N=C(\N)c2ccc(Br)cc2)c1,i,i,i,i,i
O=C(Nc1cccc(S(=O)(=O)N2CCCCC2)c1)Nc1ccc(Cl)cc1Cl,i,i,i,i,i
Cc1ccccc1N/N=C/c1c(C)nc2ccccn12,i,8.46*,i,i,i
Oc1ccc(C=Nc2cccc3ccccc23)c(O)c1,i,i,i,i,i
CCOC(=O)[C@@H]1[C@H]2COc3ccc(Br)cc3[C@@H]2N2C(=O)N(c3ccc(OC)cc3)C(=O)[C@]12C,i,i,i,i,i
Cc1nn(-c2ccccc2)c2c1C(c1ccc([N+](=O)[O-])cc1)N1C(=N2)C(=O)Nc2ccccc21 (stereo unspecified),i,i,i,i,-9.03*
Cc1cc(C)c2nc(SCC(=O)NNC(=O)c3ccco3)c(C)cc2c1,i,i,i,i,i
CC(=O)c1ccc(OCC(=O)NC2CCS(=O)(=O)C2)cc1 (stereo unspecified),i,i,i,i,i
C/C(=N\O)c1ccccc1C(=O)O,i,i,-6.25*,i,i
CCCCCCCCCCOC(=O)Cn1c(COc2ccc(OC)cc2)[n+](C)c2ccccc21,i,i,-9.13*,i,-9.1*
Brc1ccc(-c2csc(Nc3nc(-c4ccc(Br)cc4)cs3)n2)cc1,i,i,-4.52*,i,i
N/C(Cc1ccc(Cl)cc1Cl)=N\OC(=O)c1cccs1,i,i,-7.94*,i,i
CSc1cccc(CN2CCN(CCc3ccccc3)C(CCO)C2)c1 (stereo unspecified),i,i,i,i,i
COc1ccc(C(CC(=O)c2ccccc2)CC(=O)c2ccccc2)cc1OC,i,i,-6.66*,i,i
O=C(O)CC1(CC(=O)N2CCOCC2)CCCC1,i,i,i,i,i
Cc1ccc(S(=O)(=O)N2CCC(=O)N(C(COCc3cccc(C(F)(F)F)c3)Cc3ccccc3)CC2)cc1 (stereo unspecified),i,i,-4.52*,i,i
CCc1cc(=O)oc2cc(OC(=O)CN3C(=O)NC4(CCCC4)C3=O)ccc12,i,i,-6.92*,i,i
CCC/C=C(\CCC)C(NS(=O)(=O)c1ccc(C(F)(F)F)cc1)c1ccccc1 (stereo unspecified),i,i,i,i,-8.15*
SMILES,RGS4 block,MrgX1 allo act,MrgX1 antag,MrgX1 ag,RGS4 pot
CCn1c(C)cc(O)c(C(=O)Nc2cccc(Cl)c2)c1=O,i,i,i,i,i
Clc1ccc(-c2csc(N/N=C/c3ccco3)n2)cc1,i,i,i,i,i
O=C1CN(C(=O)c2ccc(Cl)c(S(=O)(=O)N3CCc4ccccc43)c2)c2ccccc2N1,i,i,i,i,i
CN(C)CCCNC(=O)/C(=C/c1ccc(-c2ccc([N+](=O)[O-])cc2)o1)NC(=O)c1ccccc1,i,i,-5.72*,i,i
Cc1cccn2c(=O)c(C=Nc3ccc(Cl)cc3)c(NCCO)nc12,i,i,i,i,i
CC[C@H](C)Cc1cn([C@@H](CCCCNC(=O)OC(C)(C)C)C(=O)NCCCCCCCCCCC(=O)N2CCN(C(=O)OC(C)(C)C)CC2)nn1,.,i,-7.07*,i,.
Cc1cccc(N2CCN(C(=O)CCC(=O)N3CCOc4ccc(Cl)cc43)CC2C)c1 (stereo unspecified),i,i,i,i,i
CCOCCCn1c(SCC(=O)Nc2oc(C)c3c(C)n[nH]c(=O)c23)nnc1-c1ccncc1,i,i,i,i,i
Cc1ccc(C(=O)N/N=C\c2sccc2C)cn1,i,i,-7.78*,i,i
Cn1c(=O)n(CCO)c(=O)c2c1nc(Br)n2Cc1ccccc1,i,i,i,i,i
COC(=O)N1C(=O)[C@](c2ccsc2)(C(C)C)N1C(=O)OC,i,i,i,i,i
O=C(O)/C=C/c1ccc([N+](=O)[O-])o1,i,i,-5.2*,i,i
Oc1cccc(-c2nc3ccccc3s2)c1,i,i,i,i,i
c1ccc(Cc2noc(CN3CCN(C4CCc5ccccc5C4)CC3)n2)cc1 (stereo unspecified),i,i,i,i,i
Cc1cc(/C=C2\SC(=S)NC2=O)c(C)[nH]1,i,i,i,38.2*,i
OC(c1ccccn1)C1CCN(Cc2nc(C(c3ccccc3)c3ccccc3)no2)CC1 (stereo unspecified),i,i,i,i,i
O=C(c1ccc(S(=O)(=O)Cc2cc(F)ccc2F)c([N+](=O)[O-])c1)N1CCCC1,i,7.2*,i,i,i
CC(C)CCn1c(N2CCCC2)nc2c1c(=O)n(C)c(=O)n2C,i,i,i,i,i
Cc1cc(C(=O)COC(=O)CC2Sc3ccccc3NC2=O)c(C)n1-c1cccc(C(F)(F)F)c1 (stereo unspecified),i,i,i,i,-8.25*
O=C1Cc2ccccc2C(=O)N1CCc1ccccc1,i,i,-5.21*,i,i
O=[N+]([O-])c1c(NCc2ccccc2)cc(N2CCc3ccccc3C2)c2nonc12,i,i,-5.95*,i,i
O=C1C=CC(=O)N1CCNc1ncc(C(F)(F)F)cc1Cl,i,.,.,.,-7.94*
Cn1c(=O)c(=O)n(C)c2cc(N3CCOCC3)c(NS(=O)(=O)c3ccc(F)c(Cl)c3)cc21,i,i,i,i,i
O=C(Nc1cccnc1)c1ccc2nc(-c3ccccc3)c(-c3ccccc3)nc2c1,i,i,i,i,-9.76*
Cc1cc(C)c[n+](-c2[nH]c(=O)sc2/C=N/NC([S-])=Nc2ccccc2)c1,i,i,-6.75*,i,i
